In ChEMBL document CHEMBL1129316, “Inhibitors of human immunodeficiency virus type 1 protease containing 2-aminobenzyl-substituted 4-amino-3-hydroxy-5-phenylpentanoic acid: synthesis, activity, and oral bioavailability” (J Med Chem, 1996):
≈ marks a conversion by molar mass, not a printed value.

How the values were obtained:
[1] = Oral Bioavailability was measured as area-under-curve(AUC) value at dose 125 mg/kg; assay type: ADME, organism-based; details: in vivo
Summary of the method: (§1)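 Female Balb/c mice, fasted 24 h before and during the study, water ad libitum. Dosed by oral gavage at 125 mg/kg in a liquid formulation. Heparinized whole blood sampled at various times, methanol-extracted, cleaned on sulfobenzyl SPE, then RP-C18 HPLC with UV at 200 nm against an internal standard. Cmax taken as observed; AUC calculated. Detection limit 0.1 µM.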

[2] = Oral Bioavailability was measured as Maximal observed concentration (Cmax) value at dose 125 mg/kg; assay type: ADME, organism-based; design: dose 125 mg/kg, route oral; details: in vivo; summary of the method: as §1
[3] = Solubility (phosphate-buffered saline, pH =7.4); assay type: physicochemical; details: read-out: S
Summary of the method: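 About 1 mg of lyophilized amorphous inhibitor in 1 mL PBS (pH 7.4), vortexed 1 min and sonicated 30 min at 37 °C. Filtered, then centrifuged at 100 000 rpm for 30 min. Supernatant run on RP-C18 HPLC (10 mM NH4OAc/CH3CN 50/50, UV 210 nm) and quantified by external standard. Minimum detectable 0.1 µg/mL.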

[4] = test system: Human immunodeficiency virus 1; assay: Antiviral activity against HIV-1, IIIB, in MT-4 Cells; assay type: functional, organism-based; details: Human immunodeficiency virus 1, MT4
Summary of the method: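 HIV-1 strain IIIB-induced cytopathic effect in HTLV-I-transformed MT4 cells. Virus adsorbed to cells at 1 × 10⁶ cells/mL, 37 °C, 1 h. Compounds added postadsorption, final 1 × 10⁵ cells/mL. Inoculum set to kill 90% of cells in 5 days. Mock-infected and compound-only controls run. DMSO ≤0.3%, medium with 10% FBS. Viability read by MTT after 5 days. Mean of repeat determinations.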

[5] = molecular target: Human immunodeficiency virus type 1 protease (Human immunodeficiency virus 1, UniProt Q72874); assay: Binding affinity against HIV-1 protease
Summary of the method: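 Recombinant HIV-1 PR expressed in E. coli JM105 and purified to homogeneity. Enzyme incubated at 37 °C in 0.1 M MES, 0.37 M NaCl, 4 mM EDTA, pH 6.25, with 280 µM chromogenic nonapeptide substrate (pNph). Initial rates taken from the absorbance decrease at 298 nm. IC50 fitted, then Ki = (IC50 − Et/2)/(1 + S/Km). Mean of two determinations; DMSO ≤5%.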

MT4 [6] = assay: Antiviral Activity against HIV-1, IIIB, in MT-4 Cells; d indicates no activity at 3 uM; assay type: functional, cell-based, Homo sapiens
Summary of the method: (§2)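 MT4 cells infected with HIV-1 IIIB; virus adsorbed at 1 × 10⁶ cells/mL, 37 °C, 1 h, then plated at 1 × 10⁵ cells/mL with compound added postadsorption. Inoculum set to kill 90% of cells in 5 days. Incubated 5 days; viability of infected and mock-infected cells by MTT, read spectrophotometrically. Medium with 10% FBS; DMSO ≤0.3%. Values given as mean ± SD, n in parentheses.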

MT4 [7] = assay: Antiviral Activity against HIV-1, IIIB, in MT-4 Cells; d indicates no activity at 10 uM; assay type: functional, cell-based, Homo sapiens; summary of the method: as §2

| Structure (SMILES) | AUC [1] [µM·h] | Cmax [2] [µM] | solubility [3] [µM] | IC50 [4] [µM] | Ki [5] [µM] | IC50 (MT4 [6]) | IC50 (MT4 [7]) |
| --- | --- | --- | --- | --- | --- | --- | --- |
| COc1ccc(CN[C@@H](C(=O)NC(C(=O)NCc2nc3ccccc3[nH]2)C(C)C)[C@H](O)[C@H](Cc2ccccc2)NC(=O)OC(C)(C)C)cc1 (stereo partly specified) | 127 | 9.1 | 9 (≈ 6.06 µg/mL) | 0.51 | 0.0077 | – | – |
| COc1ccc(CN[C@@H](C(=O)N[C@H]2c3ccccc3C[C@H]2O)[C@H](O)[C@H](Cc2ccccc2)NC(=O)[C@@H](NC(=O)OCc2ccccc2)C(C)(C)C)cc1 | 82.5 | 16.5 | < 1 | 0.254 | 0.0095 | – | – |
| CC(C)(C)OC(=O)N[C@@H](Cc1ccccc1)[C@@H](O)[C@@H](NCc1ccc(CNC(=O)CCc2nc3ccccc3[nH]2)cc1)C(=O)N[C@H]1c2ccccc2C[C@H]1O | – | – | – | 4.4 | 0.041 | – | – |
| COc1ccc(CN[C@@H](C(=O)NC2c3ccccc3C[C@H]2O)[C@H](O)[C@H](Cc2ccccc2)NC(=O)[C@@H](NC(=O)/C=C/c2ccc(OC)cc2O)C(C)(C)C)cc1 (stereo partly specified) | – | – | – | 0.238 | 0.018 | – | – |
| COc1ccc(CN[C@@H](C(=O)N[C@@H]2c3ccccc3C[C@H]2O)[C@H](O)[C@H](Cc2ccccc2)NC(=O)C(CC(N)=O)NC(=O)OCc2ccccc2)cc1 (stereo partly specified) | – | – | – | 1.4 | 0.015 | – | – |
| COc1ccc(CN[C@@H](C(=O)NC(C(=O)NCc2nc3ccccc3[nH]2)c2ccccc2)[C@H](O)[C@H](Cc2ccccc2)NC(=O)OC(C)(C)C)cc1 (stereo partly specified) | – | – | – | 0.38 | 0.011 | – | – |
| COc1ccc(CN[C@@H](C(=O)N[C@H]2c3ccccc3CC2O)[C@H](O)[C@H](Cc2ccccc2)NC(=O)[C@@H](NC(=O)OCc2ccccc2)C(C)C)cc1 (stereo partly specified) | 137 | 12.3 | 2.9 (≈ 2.06 µg/mL) | 0.344 | 0.0081 | – | – |
| CC(C)(C)OC(=O)N[C@@H](Cc1ccccc1)[C@@H](O)[C@@H](NCc1ccc(OCCO)cc1)C(=O)N[C@@H]1c2ccccc2C[C@H]1O | – | – | – | 4 | 0.08 | – | – |
| COc1ccc(CN[C@@H](C(=O)N[C@@H]2c3ccccc3C[C@H]2O)[C@H](O)[C@H](Cc2ccccc2)NC(=O)C(CC(=O)O)NC(=O)OCc2ccccc2)cc1 (stereo partly specified) | – | – | – | – | 0.022 | No activity | – |
| COc1ccc(CN[C@@H](C(=O)N[C@@H]2c3ccccc3C[C@H]2O)[C@H](O)[C@H](Cc2ccccc2)NC(=O)[C@@H](NC(=O)OC(C)(C)C)C(C)(C)C)cc1 | – | – | – | – | 0.21 | No activity | – |
| COc1ccc(CN[C@@H](C(=O)NC2c3ccccc3C[C@H]2O)[C@H](O)[C@H](Cc2ccccc2)NC(=O)[C@@H](NC(=O)CSc2nnn(C)n2)C(C)(C)C)cc1 (stereo partly specified) | 7.4 | 2.8 | 78 (≈ 58.1 µg/mL) | 0.18 | 0.012 | – | – |
| COc1ccc(CN[C@@H](C(=O)N[C@H](C(=O)NCc2nc3ccccc3[nH]2)C(C)C)[C@H](O)[C@H](Cc2ccccc2)NC(=O)[C@@H](NC(=O)OCc2ccccc2)C(C)(C)C)cc1 | 0.6 | 0.2 | < 1 | 0.025 | 0.0034 | – | – |
| CCOc1ccc(CN[C@@H](C(=O)N[C@H]2c3ccccc3C[C@H]2O)[C@H](O)[C@H](Cc2ccccc2)NC(=O)[C@@H](NC(=O)OCc2ccccc2)C(C)(C)C)cc1 | 23.9 | 4.3 | < 1 | 0.256 | – | – | – |
| COc1ccc(CN[C@@H](C(=O)N[C@@H]2c3ccccc3C[C@H]2O)[C@H](O)[C@H](Cc2ccccc2)NC(=O)OC(C)(C)C)cc1 | – | – | – | – | 0.065 | – | No activity |
| CC(C)(C)OC(=O)N[C@@H](Cc1ccccc1)[C@@H](O)[C@@H](NCc1ccc(OCCO)cc1)C(=O)NCc1ccccc1 | – | – | – | – | – | No activity | – |
| COc1ccc(CN[C@@H](C(=O)NC2c3ccccc3C[C@H]2O)[C@H](O)[C@H](Cc2ccccc2)NC(=O)[C@@H](NC(=O)CCc2ccccc2O)C(C)(C)C)cc1 (stereo partly specified) | 11.8 | 1.8 | – | 0.16 | 0.013 | – | – |
| CCC(C)C(NC(=O)OCc1ccccc1)C(=O)N[C@@H](Cc1ccccc1)[C@@H](O)[C@@H](NCc1ccc(OC)cc1)C(=O)N[C@@H]1c2ccccc2CC1O (stereo partly specified) | – | – | – | 1.1 | 0.0082 | – | – |
| CC(=O)NCc1ccc(CN[C@@H](C(=O)N[C@H]2c3ccccc3C[C@H]2O)[C@H](O)[C@H](Cc2ccccc2)NC(=O)OC(C)(C)C)cc1 | – | – | – | 2.6 | 0.07 | – | – |
| CC(C)(C)OC(=O)N[C@@H](Cc1ccccc1)[C@@H](O)[C@@H](NCc1ccc(CNC(=O)OCc2ccccc2)cc1)C(=O)N[C@H]1c2ccccc2C[C@H]1O | – | – | – | – | – | – | No activity |
| COc1ccc(CN[C@@H](C(=O)N[C@H]2c3ccccc3C[C@H]2O)[C@H](O)[C@H](Cc2ccccc2)NC(=O)[C@@H](NC(=O)Nc2cccc(OC)c2OC)C(C)(C)C)cc1 | – | – | – | 0.532 | 0.013 | – | – |
| COc1ccc(CN[C@@H](C(=O)NC2c3ccccc3C[C@H]2O)[C@H](O)[C@H](Cc2ccccc2)NC(=O)[C@@H](NC(=O)CSc2nnc(C)s2)C(C)(C)C)cc1 (stereo partly specified) | 60.3 | 20 | 39 (≈ 29.7 µg/mL) | 0.178 | 0.008 | – | – |
| CC(C)(C)OC(=O)N[C@@H](Cc1ccccc1)[C@@H](O)[C@@H](NCc1ccccc1)C(=O)NCc1ccccc1 | 0.8 | 0.4 | < 1 | – | – | No activity | – |
| CCOc1ccc(CN[C@@H](C(=O)N[C@@H]2c3ccccc3C[C@H]2O)[C@H](O)[C@H](Cc2ccccc2)NC(=O)OC(C)(C)C)cc1 | – | – | – | – | 0.092 | – | No activity |
| CC(C)(C)[C@H](NC(=O)OCc1ccccc1)C(=O)N[C@@H](Cc1ccccc1)[C@@H](O)[C@@H](NCc1ccc(OCCO)cc1)C(=O)N[C@H]1c2ccccc2C[C@H]1O | 5.9 | 2.6 | 16.5 (≈ 12.4 µg/mL) | 0.155 | – | – | – |
| COc1ccc(CN[C@@H](C(=O)NC2c3ccccc3C[C@H]2O)[C@H](O)[C@H](Cc2ccccc2)NC(=O)[C@@H](NC(=O)CSc2nncn2C)C(C)(C)C)cc1 (stereo partly specified) | 1.6 | 0.7 | 260 (≈ 193 µg/mL) | 0.19 | 0.0058 | – | – |
| CC(C)(C)OC(=O)N[C@@H](Cc1ccccc1)[C@@H](O)[C@@H](NCc1ccc(CNC(=O)Nc2ccccc2)cc1)C(=O)N[C@@H]1c2ccccc2C[C@H]1O | – | – | – | – | 0.033 | – | No activity |
| COc1ccc(CN[C@@H](C(=O)NC2c3ccccc3C[C@H]2O)[C@H](O)[C@H](Cc2ccccc2)NC(=O)[C@@H](NC(=O)CCc2ccc(OC)c(O)c2)C(C)(C)C)cc1 (stereo partly specified) | 0.2 | 0.25 | – | 0.088 | 0.0077 | – | – |
| CC(C)(C)OC(=O)N[C@@H](Cc1ccccc1)[C@@H](O)[C@@H](NCc1ccc(CNC(=O)CCc2nc3ccccc3[nH]2)cc1)C(=O)NCc1ccccc1 | – | – | – | – | – | No activity | – |
| CC(C)(C)OC(=O)N[C@@H](Cc1ccccc1)[C@@H](O)[C@@H](NCc1ccc(OCCN2CCOCC2)cc1)C(=O)N[C@@H]1c2ccccc2C[C@H]1O | – | – | – | – | 0.13 | – | No activity |
